Data as given in ChEMBL document CHEMBL1134091, “Aromatic inhibitors of dehydroquinate synthase: synthesis, evaluation and implications for gallic acid biosynthesis” (Bioorg Med Chem Lett, 2001).

B1: 3-dehydroquinate synthase (Escherichia coli K-12), P07639 (protein)
chain: MERIVVTLGERSYPITIASGLFNEPASFLPLKSGEQVMLVTNETLAPLYLDKVRGVLEQAGVNVDSVILPDGEQYKSLAVLDTVFTALLQKPHGRDTTLVALGGGVVGDLTGFAAASYQRGVRFIQVPTTLLSQVDSSVGGKTAVNHPLGKNMIGAFYQPASVVVDLDCLKTLPPRELASGLAEVIKYGIILDGAFFNWLEENLDALLRLDGPAMAYCIRRCCELKAEVVAADERETGLRALLNLGHTFGHAIEAEMGYGNWLHGEAVAAGMVMAARTSERLGQFSSAETQRIITLLKRAGLPVNGPREMSAQAYLPHMLRDKKVLAGEMRLILPLAIGKSEVRSGVSHELVLNAIADCQSA

How the values were obtained:
[1] = biological target: T1, 3-dehydroquinate synthase (Escherichia coli K-12, UniProt P07639); assay: Inhibition constant for binding to Co2+ form of 3-dehydroquinate synthase (DHQ) purified from Escherichia coli
T1 sequence (P07639 whole entry): B1 chain
Method in brief: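 E. coli DHQ synthase, Co2+ form, purified with […] in all buffers from lysis onward. Assayed at rt in 50 mM MOPS pH 7.5 with […], 10 mM NAD+, 1 unit dehydroquinase, varied DAHP and inhibitor; 0.024 units enzyme added last. A234 increase followed. Ki from Dixon plots, or as half the I50 x-intercept at DAHP = Km ([…]).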

[2] = biological target: T1, 3-dehydroquinate synthase; assay: Inhibition constant for binding to Zn2+ form of 3-dehydroquinate synthase (DHQ) purified from Escherichia coli
Method in brief: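 E. coli DHQ synthase, Zn2+ form, purified with 75 mM ZnSO4 replacing CoCl2 in all buffers. Assayed at rt in 50 mM MOPS pH 7.5 with […] mM NAD+, 1 unit dehydroquinase, varied DAHP and inhibitor; 0.024 units enzyme added last. A234 increase followed. Ki from Dixon plots, or as half the I50 x-intercept at DAHP = Km ([…]).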

[3] = substrate: Oc1ccccc1O; assay: Kinetics expressed as Michaelis-Menten constant against Zn2+ form of 3-dehydroquinate synthase purified from Escherichia coli
Method in brief: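 Zn2+-form enzyme from E. coli, purified with ZnSO4 replacing CoCl2 in every buffer from cell lysis onward. Coupled assay in 50 mM MOPS pH 7.5 with ZnSO4, NAD+, dehydroquinase (1 unit) and varying DAHP substrate. Equilibrated at rt, then started with 0.024 units synthase. Absorbance increase at 234 nm monitored. Initial rates from linear least-squares fits.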

[4] = substrate: Oc1ccccc1O; assay: Kinetics expressed as Michaelis-Menten constant against Co2+ form of 3-dehydroquinate synthase purified from Escherichia coli
Method in brief: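 Co2+-form enzyme from E. coli, with CoCl2 in all buffers from lysis through purification. Coupled assay in 50 mM MOPS pH 7.5 with CoCl2, NAD+, dehydroquinase (1 unit) and varying DAHP substrate. Equilibrated at rt, then started with 0.024 units synthase. Absorbance rise at 234 nm followed over time. Initial rates taken from linear least-squares fits of progress curves.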

Molecule	Ki [1]	Ki [2]	Km [3]	Km [4]
O=C(O)c1ccc(O)c(O)c1 [PROTOCATECHUIC ACID]	44 µM	65 µM	–	–
O=C(O)c1cc(O)c(O)c(CCP(=O)(O)O)c1	5 µM	1.7 µM	–	–
Oc1ccccc1O [CATECHOL]	880 µM	630 µM	–	–
O=P(O)(O)CCc1cccc(O)c1O	200 µM	90 µM	–	–
O=C(O)c1cc(O)c(O)c(CP(=O)(O)O)c1	21 µM	0.35 µM	–	–
B1	–	–	16 µM	18 µM
